Test results reported in publication PMC9116722 (Cancer chemotherapy and pharmacology, 2022).

Test: Adverse events
Type: in vivo, human
Settings: BRCAmut
Procedure, shortened: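 Patients with germline BRCA-mutated cancers, or BRCA-wildtype TNBC or platinum-refractory ovarian cancer, took oral drug continuously twice daily in 28-day cycles. There were nine dose levels from 50 to 500 mg BID under 3+3 escalation, run separately per cohort after the first DLT. Toxicities were graded by CTCAE v4.0, with DLTs assessed during cycle 1.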

With `C[C@]1(c2nc3c(C(N)=O)cccc3[nH]2)CCCN1` [veliparib] the “Anemia, Grade 3” value (DL3 100/100 mg AM/PM) was 0 number of patients (%), the “Anemia, Grade 4” value (DL3 100/100 mg AM/PM) was 0 number of patients (%) and the “Any Grade 3/4 toxicity” value (DL3 100/100 mg AM/PM) was 0 number of patients (%). The “Any Grade 3 toxicity” value (DL3 100/100 mg AM/PM) was 0 number of patients (%), the “Any Grade 4 toxicity” value (DL3 100/100 mg AM/PM) was 0 number of patients (%) and the “Appendicitis, Grade 3” value (DL3 100/100 mg AM/PM) was 0 number of patients (%). For the same compound, the “Aspartate aminotransferase increased, Grade 3” value (DL3 100/100 mg AM/PM) was 0 number of patients (%), the “Dehydration, Grade 3” value (DL3 100/100 mg AM/PM) was 0 number of patients (%) and the “Dyspnea, Grade 4” value (DL3 100/100 mg AM/PM) was 0 number of patients (%). The “Fatigue, Grade 3” value (DL3 100/100 mg AM/PM) was 0 number of patients (%), the “Headache, Grade 3” value (DL3 100/100 mg AM/PM) was 0 number of patients (%) and the “Hypophosphatemia, Grade 3” value (DL3 100/100 mg AM/PM) was 0 number of patients (%). The “Lymphocyte count decreased, Grade 3” value (DL3 100/100 mg AM/PM) was 0 number of patients (%), the “Lymphocyte count decreased, Grade 4” value (DL3 100/100 mg AM/PM) was 0 number of patients (%) and the “Nausea, Grade 3” value (DL3 100/100 mg AM/PM) was 0 number of patients (%). For the same compound, the “Platelet count decreased, Grade 4” value (DL3 100/100 mg AM/PM) was 0 number of patients (%), the “Thromboembolic event, Grade 3” value (DL3 100/100 mg AM/PM) was 0 number of patients (%) and the “Thromboembolic event, Grade 4” value (DL3 100/100 mg AM/PM) was 0 number of patients (%). The “Urinary tract infection, Grade 3” value (DL3 100/100 mg AM/PM) was 0 number of patients (%), the “Abdominal pain, Grade 3” value (DL6 200/200 mg AM/PM) was 0 number of patients (%) and the “Alkaline phosphatase increased, Grade 3” value (DL6 200/200 mg AM/PM) was 0 number of patients (%). The “Anemia, Grade 3” value (DL6 200/200 mg AM/PM) was 0 number of patients (%), the “Anemia, Grade 4” value (DL6 200/200 mg AM/PM) was 0 number of patients (%) and the “Any Grade 3/4 toxicity” value (DL6 200/200 mg AM/PM) was 0 number of patients (%). The “Any Grade 3 toxicity” value (DL6 200/200 mg AM/PM) was 0 number of patients (%), the “Any Grade 4 toxicity” value (DL6 200/200 mg AM/PM) was 0 number of patients (%) and the “Appendicitis, Grade 3” value (DL6 200/200 mg AM/PM) was 0 number of patients (%). For the same compound, the “Aspartate aminotransferase increased, Grade 3” value (DL6 200/200 mg AM/PM) was 0 number of patients (%), the “Dehydration, Grade 3” value (DL6 200/200 mg AM/PM) was 0 number of patients (%) and the “Dyspnea, Grade 4” value (DL6 200/200 mg AM/PM) was 0 number of patients (%). The “Fatigue, Grade 3” value (DL6 200/200 mg AM/PM) was 0 number of patients (%), the “Headache, Grade 3” value (DL6 200/200 mg AM/PM) was 0 number of patients (%) and the “Hypophosphatemia, Grade 3” value (DL6 200/200 mg AM/PM) was 0 number of patients (%). The “Lymphocyte count decreased, Grade 3” value (DL6 200/200 mg AM/PM) was 0 number of patients (%), the “Lymphocyte count decreased, Grade 4” value (DL6 200/200 mg AM/PM) was 0 number of patients (%) and the “Nausea, Grade 3” value (DL6 200/200 mg AM/PM) was 0 number of patients (%). For the same compound, the “Platelet count decreased, Grade 4” value (DL6 200/200 mg AM/PM) was 0 number of patients (%), the “Thromboembolic event, Grade 3” value (DL6 200/200 mg AM/PM) was 0 number of patients (%) and the “Thromboembolic event, Grade 4” value (DL6 200/200 mg AM/PM) was 0 number of patients (%). The “Urinary tract infection, Grade 3” value (DL6 200/200 mg AM/PM) was 0 number of patients (%), the “Abdominal pain, Grade 3” value (DL7 300/300 mg AM/PM) was 0 number of patients (%) and the “Alkaline phosphatase increased, Grade 3” value (DL7 300/300 mg AM/PM) was 0 number of patients (%). The “Anemia, Grade 3” value (DL7 300/300 mg AM/PM) was 0 number of patients (%), the “Anemia, Grade 4” value (DL7 300/300 mg AM/PM) was 0 number of patients (%) and the “Any Grade 3/4 toxicity” value (DL7 300/300 mg AM/PM) was 2 (33) number of patients (%). The “Any Grade 3 toxicity” value (DL7 300/300 mg AM/PM) was 2 (33) number of patients (%), the “Any Grade 4 toxicity” value (DL7 300/300 mg AM/PM) was 0 number of patients (%) and the “Appendicitis, Grade 3” value (DL7 300/300 mg AM/PM) was 1 (17) number of patients (%). The “Aspartate aminotransferase increased, Grade 3” value (DL7 300/300 mg AM/PM) was 0 number of patients (%), the “Dehydration, Grade 3” value (DL7 300/300 mg AM/PM) was 0 number of patients (%) and the “Dyspnea, Grade 4” value (DL7 300/300 mg AM/PM) was 0 number of patients (%). The “Fatigue, Grade 3” value (DL7 300/300 mg AM/PM) was 0 number of patients (%), the “Headache, Grade 3” value (DL7 300/300 mg AM/PM) was 1 (17) number of patients (%) and the “Hypophosphatemia, Grade 3” value (DL7 300/300 mg AM/PM) was 0 number of patients (%). For the same compound, the “Lymphocyte count decreased, Grade 3” value (DL7 300/300 mg AM/PM) was 1 (17) number of patients (%), the “Lymphocyte count decreased, Grade 4” value (DL7 300/300 mg AM/PM) was 0 number of patients (%) and the “Nausea, Grade 3” value (DL7 300/300 mg AM/PM) was 0 number of patients (%). The “Platelet count decreased, Grade 4” value (DL7 300/300 mg AM/PM) was 0 number of patients (%), the “Thromboembolic event, Grade 3” value (DL7 300/300 mg AM/PM) was 0 number of patients (%) and the “Thromboembolic event, Grade 4” value (DL7 300/300 mg AM/PM) was 0 number of patients (%). The “Urinary tract infection, Grade 3” value (DL7 300/300 mg AM/PM) was 0 number of patients (%), the “Abdominal pain, Grade 3” value (DL8 400/400 mg AM/PM) was 2 (6) number of patients (%) and the “Alkaline phosphatase increased, Grade 3” value (DL8 400/400 mg AM/PM) was 0 number of patients (%). For the same compound, the “Anemia, Grade 3” value (DL8 400/400 mg AM/PM) was 1 (3) number of patients (%), the “Anemia, Grade 4” value (DL8 400/400 mg AM/PM) was 0 number of patients (%) and the “Any Grade 3/4 toxicity” value (DL8 400/400 mg AM/PM) was 11 (32) number of patients (%). The “Any Grade 3 toxicity” value (DL8 400/400 mg AM/PM) was 11 (32) number of patients (%), the “Any Grade 4 toxicity” value (DL8 400/400 mg AM/PM) was 1 (3) number of patients (%) and the “Appendicitis, Grade 3” value (DL8 400/400 mg AM/PM) was 0 number of patients (%). The “Aspartate aminotransferase increased, Grade 3” value (DL8 400/400 mg AM/PM) was 0 number of patients (%), the “Dehydration, Grade 3” value (DL8 400/400 mg AM/PM) was 1 (3) number of patients (%) and the “Dyspnea, Grade 4” value (DL8 400/400 mg AM/PM) was 0 number of patients (%). For the same compound, the “Fatigue, Grade 3” value (DL8 400/400 mg AM/PM) was 1 (3) number of patients (%), the “Headache, Grade 3” value (DL8 400/400 mg AM/PM) was 0 number of patients (%) and the “Hypophosphatemia, Grade 3” value (DL8 400/400 mg AM/PM) was 1 (3) number of patients (%). The “Lymphocyte count decreased, Grade 3” value (DL8 400/400 mg AM/PM) was 7 (21) number of patients (%), the “Lymphocyte count decreased, Grade 4” value (DL8 400/400 mg AM/PM) was 1 (3) number of patients (%) and the “Nausea, Grade 3” value (DL8 400/400 mg AM/PM) was 2 (6) number of patients (%). For the same compound, the “Platelet count decreased, Grade 4” value (DL8 400/400 mg AM/PM) was 0 number of patients (%), the “Thromboembolic event, Grade 3” value (DL8 400/400 mg AM/PM) was 2 (6) number of patients (%) and the “Thromboembolic event, Grade 4” value (DL8 400/400 mg AM/PM) was 0 number of patients (%). The “Urinary tract infection, Grade 3” value (DL8 400/400 mg AM/PM) was 1 (3) number of patients (%), the “Abdominal pain, Grade 3” value (DL9 500/500 mg AM/PM) was 0 number of patients (%) and the “Alkaline phosphatase increased, Grade 3” value (DL9 500/500 mg AM/PM) was 0 number of patients (%). The “Anemia, Grade 3” value (DL9 500/500 mg AM/PM) was 0 number of patients (%), the “Anemia, Grade 4” value (DL9 500/500 mg AM/PM) was 1 (14) number of patients (%) and the “Any Grade 3/4 toxicity” value (DL9 500/500 mg AM/PM) was 2 (29) number of patients (%).
